Measurements taken from PMC6796967 (Journal of Medicinal Chemistry, 2018).
Residues, ends and D or L forms follow the SMILES beside them.

Test system: human primary fibroblasts
Assay: WST-1 cell viability assay in fibroblasts
Assay type: cell-based
Conditions: 0.1–20 μM, 24 h treatment; highest concentration
Method in brief: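 Primary human fibroblasts (GM04390) grown in high-glucose DMEM with 10% heat-inactivated FBS and antibiotics at 3% O2, 5% CO2, 37 °C. Seeded at 100 000 cells/mL, switched to Optimem after 24 h, then given 0.1–20 μM test compound or DMSO at 48 h. After about 24 h, incubated 4 h with 10% WST-1 reagent; absorbance read at 450 nm.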

## C[C@H](NC(=O)[C@H](Cc1ccc(O)cc1)NC(=O)[C@H](Cc1ccc(O)cc1)NC(=O)[C@@H]1CCCN1C(=O)[C@@H]1CCCN1C(=O)[C@@H]1CCCN1C(=O)[C@@H]1CCCN1C(=O)[C@H](CCCNC(=N)N)NC(=O)[C@H](CCCNC(=N)N)NC(=O)[C@@H](N)CCCNC(=N)N)C(=O)O [Compound 2, RRR-PPPP-YYA-OH] (H-RRRPPPPYYA-OH)
  cytotoxic effects (cell viability, WST-1): did not exert any cytotoxic effects
